Most compounds without a hit are left out; they make up all but 2.1% or so of the library.
CAL PDZ FP-1 = untagged CAL PDZ binding inhibitors, primary screen, biochemical, fluorescence polarization, HTS | purified CAL PDZ, TMR-peptide fluorescence polarization, 1 h | 300,000 compounds, 0.92% hits | Golgi-associated PDZ and coiled-coil motif-containing protein (Homo sapiens), Q9HD26 | inhibition, % at 24.9 µM;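 active means mean inhibition of at least 30% with at least half of replicates also reaching 30%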;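 further: 0% = DMSO neutral control and 100% = excess unlabeled competitor peptide PRC23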
SR-BI DiI inh = inhibitors of SR-BI mediated HDL lipid uptake, primary screen, ldlA[mSR-BI] cells, fluorescence, single point; Scavenger receptor class B member 1 (Mus musculus), Q61009; ldlA[mSR-BI] CHO cells, DiI-HDL uptake fluorescence, 3 h; inhibition, % at 12.5 µM; 320,000 compounds, 0.96% hits;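 active means mean replicate inhibition of at least 70% and a set share of replicates each scoring 70 or more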;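 further: 0% = median of neutral control wells and 100% = median of positive control wells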
Target sequence (Q61009 whole entry, looked up): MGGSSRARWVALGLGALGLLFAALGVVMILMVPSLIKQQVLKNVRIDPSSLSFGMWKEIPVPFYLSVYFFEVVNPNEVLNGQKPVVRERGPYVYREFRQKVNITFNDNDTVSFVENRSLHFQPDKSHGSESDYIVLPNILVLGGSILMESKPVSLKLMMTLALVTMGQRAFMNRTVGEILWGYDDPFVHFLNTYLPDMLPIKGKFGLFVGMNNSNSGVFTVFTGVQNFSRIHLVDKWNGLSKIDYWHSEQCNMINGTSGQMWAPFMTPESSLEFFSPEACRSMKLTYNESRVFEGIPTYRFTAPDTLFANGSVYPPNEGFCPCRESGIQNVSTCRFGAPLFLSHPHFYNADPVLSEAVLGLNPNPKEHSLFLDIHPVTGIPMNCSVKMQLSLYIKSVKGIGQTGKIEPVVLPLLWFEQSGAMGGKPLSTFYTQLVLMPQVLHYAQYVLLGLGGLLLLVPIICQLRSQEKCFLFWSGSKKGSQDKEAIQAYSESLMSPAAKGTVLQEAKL
ARNT-TACC3 inh = disruptors of ARNT/TACC3 protein interaction, primary screen, biochemical, AlphaScreen, single concentration; 390,000 compounds, 0.66% hits; AlphaScreen His-ARNT PAS-B/GST-TACC3 binding, luminescence; TACC3 fragment carries E629A point mutation; inhibition, % at 9.99 µM; AID 623870, 2012;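 active means mean inhibition of replicates at least 50% and at least half of replicates each reaching 50%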;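 further: 0% = complete ARNT plus TACC3 wells and 100% = ARNT alone without TACC3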
SR-BI DiI-HDL act = activators of SR-BI mediated DiI-HDL uptake, primary screen, ldlA[mSR-BI] CHO cells, DiI fluorescence; 3 h; 100 = double the neutral-control signal; activation, % at 12.5 µM; 320,000 compounds, 0.096% hits; AID 504775, 2011;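 active means mean replicate activation of at least 60% and every replicate at or above 60%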;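 further: 0% = median plate neutral-control signal and 100% = twice that signal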
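Material: SR-BI-overexpressing, LDLR-lacking CHO cells | Dosing: Single compound concentration, delivered by pin transfer | Probe or stimulus: Labelled HDL, 10 µg/mL | Signal: Bottom-read cell fluorescence after medium removal, ex 550/em 595 nm | Schedule: 3 h, 37 °C | Evaluation: HDL uptake via cellular fluorescence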
miR122 inh = miR-122 Renilla sensor signal increase in Huh7, primary screen, miR-122 inhibitor project, cell-based, single point, plate reader. Huh7 miR-122 Renilla luciferase sensor, 48 h; neutral wells = 0, positive control = 100. 340,000 compounds, 0.3% hits. AID 602342, 2012. activation (reporter increase), % at 12.5 µM;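 active means mean replicate activation score at least 90 and every replicate individually at or above 90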;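 further: higher luciferase means less miR-122 activity so hits act as miR-122 inhibitors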
CAL PDZ FP-2 = CAL PDZ peptide-binding inhibitors, primary screen, biochemical, fluorescence polarization, Cer-tagged CAL PDZ, HTS; AID 504414, 2011; 330,000 compounds, 0.02% hits; purified CAL PDZ, TMR-peptide fluorescence polarization, 1 h; Golgi-associated PDZ and coiled-coil motif-containing protein (Homo sapiens), Q9HD26; inhibition, % at 20 µM;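 active means highest replicate inhibition of at least 40%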;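 further: plate controls were DMSO neutral control wells for no effect and unlabeled competitor peptide control wells for full effect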
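System: tagged CAL PDZ domain. Schedule: 1 h room-temperature incubation prior to read. Signal: fluorescence polarization (mP). Measure: percent inhibition from loss of millipolarization.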
AlphaScreen ctr = AlphaScreen signal interference compounds, dose response, artefact control for ARNT-TACC3 interaction inhibitor project, biochemical, luminescence, cherry-pick. His-ARNT PASB-GST AlphaScreen artifact counter-screen. shares compounds with ARNT-TACC3 inh. 1,200 compounds, 50% hits. AC50, µM (doses to about 68 µM), for the others: at the top dose activity change, negative = signal decrease;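 active means every separate test run was called active for a drop in luminescence, with AC50 within twice the top valid dose, actives reach about 71 µM in these data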
Starred values were filed as active, the others as inactive; / = not tested or not shown; + = active, no number; [ ] = dose if it differs, or a comment.

SMILES	CAL PDZ FP-1	SR-BI DiI inh	ARNT-TACC3 inh	SR-BI DiI-HDL act	miR122 inh	CAL PDZ FP-2	AlphaScreen ctr
Cc1csc(NC(=O)CSc2ccc(-c3ccccn3)nn2)n1	11	/	61*	/	-4	-1	16µM*
COCc1ccc(O)c2ncccc12	-1	-16	75*	16	3	0	16µM*
COCC(=O)Nc1ccc2c(c1)C(=O)N(C)C[C@@H](OC)[C@@H](C)CN(C(C)=O)[C@H](C)CO2	/	/	3	/	-2[16.7 µM]	/	/
CCCC(=O)NC(c1ccco1)c1cc([N+](=O)[O-])c2cccnc2c1O (stereo not drawn)	-2	-22	59*	22	/	0	30µM*
O=C(C[C@H]1CC[C@H](NC(=O)NC2CCCC2)[C@@H](CO)O1)NCc1ccc(F)cc1	/	/	-11	/	12[16.7 µM]	/	/
C[C@@H]1CN([C@H](C)CO)S(=O)(=O)c2ccc(C#Cc3ccccn3)cc2O[C@@H]1CN(C)C(=O)C1CC1	/	/	51*	/	-2[16.7 µM]	/	-5%[42 µM]
c1ccc(-c2ccc(SCc3cccnc3)nn2)nc1	1	-11	58*	11	/	-1	14µM*
O=C(c1cc(-c2ccccc2)on1)N1CCN(c2ccncc2)CC1	/	/	/	/	/	/	-7%[38 µM]
Cc1cc(F)ccc1NS(=O)(=O)c1cccc2nsnc12	-2	16	+	-16	-2	-6	-3%
Cc1sc2ncnc(N/N=C/c3ccccc3O)c2c1C	/	116*	54*	-116	-37	-1	41µM*
Cn1c(=O)[nH]c(=O)c2c1nc(N1CCCCC1)n2CCSc1ncccn1	-5	-7	-1	7	-9	1	/
CCOCCCNC(=O)c1cc2c(-c3ccc(Cl)cc3)nn(C)c2s1	-4	62	-2	-62	16	-5	/
C[C@@H]1CN([C@H](C)CO)C(=O)c2cc(NS(C)(=O)=O)ccc2O[C@@H]1CN(C)S(=O)(=O)c1ccccc1	/	/	/	/	14[16.7 µM]	/	/
O=C(NC[C@@H]1[C@H](c2ccccc2)[C@H](CO)N1Cc1ccccn1)C1CCC1	/	/	60*	/	7[16.7 µM]	/	-22%[42 µM]
COc1ccc(Cl)cc1Nc1nc(-c2sc(NC(=O)CC(C)C)nc2C)cs1	1	49	/	-49	-3	-2	/
CCC(=O)NC(c1cc(Cl)c2cccnc2c1O)C(C)C (stereo not drawn)	-8	-15	54*	15	8	0	69µM*
CC(C)(C)CCNc1nc(-c2ccccn2)nnc1-c1ccccc1	/	/	/	/	/	/	2.2µM*
O=C(Nc1nnc(-c2ccccc2)s1)c1cc(-c2ccccc2)on1	/	/	/	/	/	/	-7%[38 µM]
COc1ccc(OCCOc2ccc(S(=O)(=O)N3CCCC3)cc2C(N)=O)cc1	-6	-5	-3	5	-1	-1	/
CC(C)(C)c1ccc(C(=O)NNC(=O)c2ccc(Cl)cc2)cc1	0	2	-7	-2	/	-1	/
Cc1cc(C(=O)COC(=O)c2ccc([N+](=O)[O-])o2)c(C)n1CC1CCCO1 (stereo not drawn)	16	-22	11	22	-6	-1	/
N#CC1=C(N)Oc2c(ccc3cccnc23)C1c1ccccc1 (stereo not drawn)	-2	5	57*	-5	-64	1	71µM*

From PubChem BioAssay
